Measured values as given in ChEMBL document CHEMBL3244402, “Branched-chain analogues of luteinizing hormone-releasing hormone” (1978).
Calls of active or inactive are those of the source. No cut-off for these calls is given here. Square brackets hold non-standard residues; d marks the D form. Peptide text beside a SMILES is read from it. pGlu = O=C1CC[C@@H](C(=O)O)N1

Key:
[1] = test system: Rattus norvegicus; test: In vivo activation of LH-RH receptor in immature rat assessed as release of luteinizing hormone in serum at 50 ng, sc measured over 4 hrs by double antibody radioimmunoassay; format: functional, organism-based
Outline: (§1)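 Immature male rats were injected sc with agonist, LH-RH or saline and followed over 0.25–4 h, with blood sampled at intervals. Serum LH was measured by double antibody radioimmunoassay and FSH by radioimmunoassay, against NIH-LH-S17 and NIAMD-rat-FSH-RP1 standards.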

[2] = test system: Rattus norvegicus; test: In vivo activation of LH-RH receptor in immature rat assessed as release of follicle-stimulating hormone in serum at 50 ng, sc measured over 4 hrs by radioimmunoassay; format: functional, organism-based; outline: as §1
[3] = test system: Rattus norvegicus; test: In vivo inhibition of LH-RH receptor in immature rat assessed as inhibition of LH-RH-stimulated follicle-stimulating hormone release in serum at 300 ug, sc administered 4 hrs prior to LH-RH addition measured after 30 mins relative to vehicle-treated control; format: functional
Outline: (§2)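 Immature male rats received 300 μg peptide sc in 20% propylene glycol-saline, or vehicle alone. Synthetic LH-RH (200 ng) or saline was injected at the same time or later, over a 4-h period. Blood was taken 30 min after LH-RH. Serum LH and FSH were measured by radioimmunoassay (double antibody for LH), and percent inhibition of serum gonadotropin was calculated.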

[4] = test system: Rattus norvegicus; test: Antiovulatory activity in Sprague-Dawley rat at 1 mg, sc administered at 12 pm on proestrous day relative to vehicle-treated control; format: functional
Outline: (§3)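 Adult female SD rats (~200 g), 14 h light/10 h dark, with vaginal smears checked daily from 14 days after arrival. Only rats with at least two successive regular 4-day cycles were used. Peptide was given sc in propylene glycol-saline on the proestrous afternoon. Rats were killed the next day and oviducts inspected for ova. Read-out was % inhibition of ovulation and ova count (±SE) in ovulating rats.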

[5] = test system: Rattus norvegicus; test: In vivo inhibition of LH-RH receptor in immature rat assessed as inhibition of LH-RH-stimulated follicle-stimulating hormone release in serum at 300 ug, sc administered 1 hr prior to LH-RH addition measured after 30 mins relative to vehicle-treated control; format: functional; outline: as §2
[6] = test system: Rattus norvegicus; test: In vivo inhibition of LH-RH receptor in immature rat assessed as inhibition of LH-RH-stimulated luteinizing hormone release in serum at 300 ug, sc administered 4 hrs prior to LH-RH addition measured after 30 mins relative to vehicle-treated control; format: functional; outline: as §2
[7] = test system: Rattus norvegicus; test: In vivo inhibition of LH-RH receptor in immature rat assessed as inhibition of LH-RH-stimulated luteinizing hormone release in serum at 300 ug, sc administered 1 hr prior to LH-RH addition measured after 30 mins relative to vehicle-treated control; format: functional; outline: as §2
[8] = test system: Rattus norvegicus; test: Antiovulatory activity in Sprague-Dawley rat at 1.5 mg, sc administered at 9 am on proestrous day relative to vehicle-treated control; format: functional
[9] = test system: Rattus norvegicus; test: Antiovulatory activity in Sprague-Dawley rat at 1.5 mg, sc administered at 12 pm on proestrous day relative to vehicle-treated control; format: functional; outline: as §3
[10] = test system: Rattus norvegicus; test: In vivo inhibition of LH-RH receptor in immature rat assessed as inhibition of LH-RH-stimulated luteinizing hormone release in serum at 300 ug, sc administered 2 hrs prior to LH-RH addition measured after 30 mins relative to vehicle-treated control; format: functional; outline: as §2
[11] = test system: Rattus norvegicus; test: In vivo inhibition of LH-RH receptor in immature rat assessed as inhibition of LH-RH-stimulated luteinizing hormone release in serum at 300 ug, sc administered 0.5 hrs prior to LH-RH addition measured after 30 mins relative to vehicle-treated control; format: functional; outline: as §2
[12] = test system: Rattus norvegicus; test: In vivo activation of LH-RH receptor in immature rat assessed as release of follicle-stimulating hormone relative to control; format: functional; outline: as §1
[13] = test system: Rattus norvegicus; test: In vivo activation of LH-RH receptor in immature rat assessed as release of luteinizing hormone relative to control; format: functional; outline: as §1

SMILES	inhibition (INH) [3]	inhibition (INH) [4]	inhibition (INH) [5]	inhibition (INH) [6]	inhibition (INH) [7]	further results
CC(C)C[C@H](NC(=O)CNC(=O)[C@H](Cc1ccc(O)cc1)NC(=O)[C@H](CO)NC(=O)[C@H](Cc1c[nH]c2ccccc12)NC(=O)[C@H](Cc1cnc[nH]1)NC(=O)[C@@H]1CCC(=O)N1)C(=O)N[C@@H](CCCNC(=N)N)C(=O)N1CCC[C@H]1C(=O)NCC(N)=O	–	–	–	–	–	Activity [1]: Active; Activity [2]: Active
CC(C)C[C@H](NC(=O)[C@@H](Cc1ccccc1)NC(=O)[C@H](Cc1ccc(O)cc1)NC(=O)[C@H](CO)NC(=O)[C@@H](Cc1c[nH]c2ccccc12)NC(=O)[C@@H](Cc1ccccc1)NC(=O)[C@@H]1CCC(=O)N1)C(=O)N[C@@H](CCCNC(=N)N)C(=O)N1CCC[C@H]1C(=O)NCC(N)=O	77%	83%	65%	52%	84%	inhibition (INH) [8]: 67%
COc1ccc2c(c1)c(CC(=O)NCCCC[C@@H](NC(=O)[C@H](Cc1ccc(O)cc1)NC(=O)[C@H](CO)NC(=O)[C@@H](Cc1c[nH]c3ccccc13)NC(=O)[C@@H](Cc1ccccc1)NC(=O)[C@@H]1CCC(=O)N1)C(=O)N[C@@H](CC(C)C)C(=O)N[C@@H](CCCNC(=N)N)C(=O)N1CCC[C@H]1C(=O)NCC(N)=O)c(C)n2C(=O)c1ccc(Cl)cc1	0%	–	0%	0%	7%	inhibition (INH) [9]: 0%
CC(C)C[C@H](NC(=O)[C@@H](CCCCNC(=O)[C@H](Cc1ccc(O)cc1)NC(=O)[C@H](CO)NC(=O)[C@@H](Cc1c[nH]c2ccccc12)NC(=O)[C@@H](Cc1ccccc1)NC(=O)[C@@H]1CCC(=O)N1)NC(=O)[C@H](Cc1ccc(O)cc1)NC(=O)[C@H](CO)NC(=O)[C@@H](Cc1c[nH]c2ccccc12)NC(=O)[C@@H](Cc1ccccc1)NC(=O)[C@@H]1CCC(=O)N1)C(=O)N[C@@H](CCCNC(=N)N)C(=O)N1CCC[C@H]1C(=O)NCC(N)=O	41%	73%	43%	47%	62%	inhibition (INH) [8]: 50%
CC(=O)Oc1ccccc1C(=O)NCCCC[C@@H](NC(=O)[C@H](Cc1ccc(O)cc1)NC(=O)[C@H](CO)NC(=O)[C@@H](Cc1c[nH]c2ccccc12)NC(=O)[C@@H](Cc1ccccc1)NC(=O)[C@@H]1CCC(=O)N1)C(=O)N[C@@H](CC(C)C)C(=O)N[C@@H](CCCNC(=N)N)C(=O)N1CCC[C@H]1C(=O)NCC(N)=O	13%	–	23%	18%	57%	inhibition (INH) [9]: 11%
CC(C)C[C@H](NC(=O)[C@@H](CCCCN)NC(=O)[C@H](Cc1ccc(O)cc1)NC(=O)[C@H](CO)NC(=O)[C@@H](Cc1c[nH]c2ccccc12)NC(=O)[C@@H](Cc1ccccc1)NC(=O)[C@@H]1CCC(=O)N1)C(=O)N[C@@H](CCCNC(=N)N)C(=O)N1CCC[C@H]1C(=O)NCC(N)=O ([pGlu][dF][dW]SY[dK]LRPG-NH2)	18%	0%	37%	38%	36%	–
CC(C)C[C@H](NC(=O)[C@@H](CCCCNC(=O)c1ccccc1)NC(=O)[C@H](Cc1ccc(O)cc1)NC(=O)[C@H](CO)NC(=O)[C@@H](Cc1c[nH]c2ccccc12)NC(=O)[C@@H](Cc1ccccc1)NC(=O)[C@@H]1CCC(=O)N1)C(=O)N[C@@H](CCCNC(=N)N)C(=O)N1CCC[C@H]1C(=O)NCC(N)=O	–	11%	–	0%	–	inhibition (INH) [10]: 40%; inhibition (INH) [11]: 76%
CC(C)C[C@H](NC(=O)[C@@H](CCCCN)NC(=O)[C@H](Cc1ccc(O)cc1)NC(=O)[C@H](CO)NC(=O)[C@H](Cc1c[nH]c2ccccc12)NC(=O)[C@H](Cc1cnc[nH]1)NC(=O)[C@@H]1CCC(=O)N1)C(=O)N[C@@H](CCCNC(=N)N)C(=O)N1CCC[C@H]1C(=O)NCC(N)=O	–	–	–	–	–	Activity [12]: 300%; Activity [13]: 300%
